Experimental data as given in ChEMBL document CHEMBL1122951, “Synthesis of new polyoxin derivatives and their activity against chitin synthase from Candida albicans” (J Med Chem, 1985).

Tests used:
[1] = molecular target: Chitin synthase 1 (Candida albicans) (UniProt P23316); test: Inhibitory activity against chitin synthase from Candida albicans at a concentration 100 uM
Method in brief: (§1)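 Membrane preparation from C. albicans grown in liquid shake culture in Sabouraud broth, pH 6.5, washed in 0.2 M Tris-HCl pH 7.5 and broken with glass beads. Chitin synthase trypsin-activated just before assay. Substrate UDP-GlcNAc 0.5 mM. Percent inhibition at the stated inhibitor concentration, mean of triplicate assays.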

[2] = molecular target: Chitin synthase 1 (Candida albicans) (UniProt P23316); test: Inhibitory activity against chitin synthase from Candida albicans at a concentration 25 uM; method in brief: as §1
[3] = molecular target: Chitin synthase 1 (Candida albicans) (UniProt P23316); test: Inhibitory activity against chitin synthase from Candida albicans at a concentration 5 uM; method in brief: as §1

Chitin synthase 1 (Candida albicans), sequence (P23316 whole entry, looked up): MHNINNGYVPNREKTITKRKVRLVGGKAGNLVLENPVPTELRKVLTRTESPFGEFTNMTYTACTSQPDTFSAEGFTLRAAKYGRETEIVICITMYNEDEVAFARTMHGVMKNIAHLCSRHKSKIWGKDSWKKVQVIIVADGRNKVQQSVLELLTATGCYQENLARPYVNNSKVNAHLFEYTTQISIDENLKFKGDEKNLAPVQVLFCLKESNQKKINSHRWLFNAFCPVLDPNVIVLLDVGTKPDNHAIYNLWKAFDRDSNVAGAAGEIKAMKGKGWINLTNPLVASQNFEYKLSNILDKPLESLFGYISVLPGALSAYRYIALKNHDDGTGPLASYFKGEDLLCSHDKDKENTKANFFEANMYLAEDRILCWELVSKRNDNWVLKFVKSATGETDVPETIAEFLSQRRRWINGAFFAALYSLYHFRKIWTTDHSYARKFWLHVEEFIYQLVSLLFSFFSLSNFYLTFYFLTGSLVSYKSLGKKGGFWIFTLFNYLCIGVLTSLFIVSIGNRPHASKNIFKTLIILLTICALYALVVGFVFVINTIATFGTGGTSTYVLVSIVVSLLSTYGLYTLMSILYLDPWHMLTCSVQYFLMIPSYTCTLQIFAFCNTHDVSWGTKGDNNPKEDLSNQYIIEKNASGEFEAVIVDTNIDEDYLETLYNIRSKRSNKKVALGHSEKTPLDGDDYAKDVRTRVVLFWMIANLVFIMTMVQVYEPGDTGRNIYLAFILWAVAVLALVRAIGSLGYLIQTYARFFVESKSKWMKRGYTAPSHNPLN

Row | Compound | inhibition [1] [%] | inhibition [2] [%] | inhibition [3] [%]
1 | C[C@@H](O)[C@H](N)C(=O)N[C@@H](C(=O)O)[C@H]1O[C@@H](n2ccc(=O)[nH]c2=O)[C@H](O)[C@@H]1O | 53 | 26 | 8
2 | N[C@@H](C(=O)N[C@@H](C(=O)O)[C@H]1O[C@@H](n2ccc(=O)[nH]c2=O)[C@H](O)[C@@H]1O)[C@H](O)Cc1ccc(O)cc1 | 100 | 96 | 79
3 | NC(=O)NCCC[C@@H](N)C(=O)N[C@@H](C(=O)O)[C@H]1O[C@@H](n2ccc(=O)[nH]c2=O)[C@H](O)[C@@H]1O | 80 | 37 | 0
4 | C[C@H](N)C(=O)N[C@@H](C(=O)O)[C@H]1O[C@@H](n2ccc(=O)[nH]c2=O)[C@H](O)[C@@H]1O | 45 | 20 | 0
5 | C[C@@H](N)CNC(C(=O)O)C1OC(n2ccc(=O)[nH]c2=O)C(O)C1O (some centres undefined) | 2 | 0 | 0
6 | C[C@H](N)C(=O)N(C)[C@@H](C(=O)O)[C@H]1O[C@@H](n2ccc(=O)[nH]c2=O)[C@H](O)[C@@H]1O | 0 | 0 | 0
7 | C[C@@H](N)C(=O)N[C@@H](C(=O)O)[C@H]1O[C@@H](n2ccc(=O)[nH]c2=O)[C@H](O)[C@@H]1O | 0 | 0 | 0
8 | NC(=O)NCCC[C@@H](N)C(=O)N[C@H](C(=O)O)[C@H]1O[C@@H](n2ccc(=O)[nH]c2=O)[C@H](O)[C@@H]1O | 0 | 0 | 0
